For 1 protein, Km results are on record in ChEMBL document CHEMBL3351938, “C5-Alkyl-2-methylurea-Substituted Pyridines as a New Class of Glucokinase Activators” (ACS Med Chem Lett, 2014).

Substrate in series [1]: CCc1ncccc1Oc1cc(CC2CCCCC2)cnc1NC(=O)NC
Kind of series: (§1) Activity of human recombinant Glucokinase measured over 5 mins by spectrophotometry. A digest of the protocol: (§2)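 S_0.5 (K_m for glucose) measured with recombinant human GK; duplicate determinations (n = 2).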

Substrate in series [2]: CCc1ncccc1Oc1cc(CCCCO)cnc1NC(=O)NC
Described as §1. A digest of the protocol: as §2

Substrate in series [3]: CCn1nccc1Oc1cc(C[C@H]2C[C@H](O)C2)cnc1NC(=O)NC
The description is as §1. Put shortly: as §2

Substrate in series [4]: CCn1nccc1Oc1cc(CN2CCOCC2)cnc1NC(=O)NC
Described as §1. Put shortly: as §2

Substrate in series [5]: CCOCCc1cnc(NC(=O)NC)c(Oc2cccnc2CC)c1
The description is as §1. Put shortly:
as §2

Substrate in series [6]: CCn1nccc1Oc1cc(CCCCOC)cnc1NC(=O)NC
The description is as §1. Put shortly:
as §2

Substrate in series [7]: CCn1nccc1Oc1cc(C(O)C2CCOCC2)cnc1NC(=O)NC
Described as §1. A digest of the protocol: as §2

Substrate in series [8]: CCn1nccc1Oc1cc(C[C@H]2CC[C@](C)(O)CC2)cnc1NC(=O)NC
The series is described as §1. A digest of the protocol: as §2

Substrate in series [9]: CCn1nccc1Oc1cc(C[C@H]2CC[C@H](O)CC2)cnc1NC(=O)NC
The description is as §1. A digest of the protocol:
as §2

Substrate in series [10]: CCc1ncccc1Oc1cc(CC2CCOCC2)cnc1NC(=O)NC
Described as §1. A digest of the protocol:
as §2

Substrate in series [11]: CCc1ncccc1Oc1cc(CCCOC)cnc1NC(=O)NC
The series is described as §1. A digest of the protocol:
as §2

Substrate in series [12]: CCn1nccc1Oc1cc(C[C@@H]2CCO[C@@H](COC)C2)cnc1NC(=O)NC
Described as §1. A digest of the protocol:
as §2

Substrate in series [13]: CCn1nccc1Oc1cc(CCCC(C)(C)O)cnc1NC(=O)NC
The description is as §1. A digest of the protocol:
as §2

Substrate in series [14]: CCn1nccc1Oc1cc(C[C@H]2CCO[C@H](COC)C2)cnc1NC(=O)NC
The series is described as §1. Put shortly:
as §2

Substrate in series [15]: CCn1nc(COC)cc1Oc1cc(CC2CCOCC2)cnc1NC(=O)NC
Described as §1. Put shortly:
as §2

Substrate in series [16]: CCn1nccc1Oc1cc(C[C@H]2CC[C@@H](O)CC2)cnc1NC(=O)NC
Described as §1. Put shortly:
as §2

Substrate in series [17]: CNC(=O)Nc1ncc(CC2CCOCC2)cc1Oc1ccnn1C(C)C
Described as §1. Put shortly:
as §2

Substrate in series [18]: CCc1ncccc1Oc1cc(CCCCOC)cnc1NC(=O)NC
The description is as §1. Put shortly:
as §2

Substrate in series [19]: CCn1nccc1Oc1cc(C[C@H]2CC[C@@](C)(O)CC2)cnc1NC(=O)NC
The description is as §1. A digest of the protocol: as §2

Substrate in series [20]: CCn1nccc1Oc1cc(C[C@H]2C[C@@](C)(O)C2)cnc1NC(=O)NC
The series is described as §1. A digest of the protocol:
as §2

Substrate in series [21]: CCn1nccc1Oc1cc(CC2CCOCC2)cnc1NC(=O)NC
The series is described as §1. Put shortly:
as §2

Substrate in series [22]: CCc1ncccc1Oc1cc(CC(C)C)cnc1NC(=O)NC
Described as §1. Put shortly: as §2

Substrate in series [23]: CCn1nccc1Oc1cc(C[C@H]2C[C@@H](O)C2)cnc1NC(=O)NC
The description is as §1. Put shortly:
as §2

The Km is the concentration of substrate that gives half-maximal velocity.

B1: Hexokinase-4 (Homo sapiens), P35557 (protein)
chain: MLDDRARMEAAKKEKVEQILAEFQLQEEDLKKVMRRMQKEMDRGLRLETHEEASVKMLPTYVRSTPEGSEVGDFLSLDLGGTNFRVMLVKVGEGEEGQWSVKTKHQMYSIPEDAMTGTAEMLFDYISECISDFLDKHQMKHKKLPLGFTFSFPVRHEDIDKGILLNWTKGFKASGAEGNNVVGLLRDAIKRRGDFEMDVVAMVNDTVATMISCYYEDHQCEVGMIVGTGCNACYMEEMQNVELVEGDEGRMCVNTEWGAFGDSGELDEFLLEYDRLVDESSANPGQQLYEKLIGGKYMGELVRLVLLRLVDENLLFHGEASEQLRTRGAFETRFVSQVESDTGDRKQIYNILSTLGLRPSTTDCDIVRRACESVSTRAAHMCSAGLAGVINRMRESRSEDVMRITVGVDGSVYKLHPSFKERFHASVRRLTPSCEITFIESEEGSGRGAALVSAVACKKACMLGQ
In the case of B1, the Km in series [1] worked out at 760 µM; in [2] it was 850 µM; in series [3], 630 µM; in series [4], 860 µM; in series [5] it was 880 µM; in series [6], 860 µM. Moreover, the Km in series [7] was found to be 1200 µM; in series [8], 690 µM; in series [9], 710 µM; in series [10] it was 850 µM; in series [11] it was 870 µM; in series [12], 880 µM. Moreover, the Km in series [13] was determined as 840 µM; in [14] it was 940 µM; in [15] it was 850 µM; in series [16], 760 µM; in series [17], 950 µM; in series [18], 820 µM. Besides, the Km in series [19] stood at 560 µM; in [20], 820 µM; in [21], 840 µM; in series [22] it was 660 µM; in series [23], 720 µM.
